# Results from different studies.
# Compare with care: the assays were run in different laboratories.
# Target: Dual specificity mitogen-activated protein kinase kinase 5 (MAP2K5, Homo sapiens, UniProt Q13163)
# Residues used in one study (Q13163 1-448): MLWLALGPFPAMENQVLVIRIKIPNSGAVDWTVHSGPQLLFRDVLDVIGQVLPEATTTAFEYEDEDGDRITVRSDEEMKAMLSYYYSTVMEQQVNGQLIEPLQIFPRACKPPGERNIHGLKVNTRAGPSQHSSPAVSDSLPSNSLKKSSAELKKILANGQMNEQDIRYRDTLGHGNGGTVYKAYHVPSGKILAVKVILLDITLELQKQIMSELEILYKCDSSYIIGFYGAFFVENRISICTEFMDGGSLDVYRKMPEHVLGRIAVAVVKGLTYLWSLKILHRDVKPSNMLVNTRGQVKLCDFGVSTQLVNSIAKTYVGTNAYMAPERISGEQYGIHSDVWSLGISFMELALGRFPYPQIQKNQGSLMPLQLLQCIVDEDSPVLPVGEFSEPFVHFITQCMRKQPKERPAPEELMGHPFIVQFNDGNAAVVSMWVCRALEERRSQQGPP
Compound,test,conditions,remaining binding [%]
CS(=O)(=O)N1CCCC(NC(=O)[C@H](CCC2CCCCC2)NC(=O)c2ccc(CNc3ncnc4c3nnn4-c3ccccc3)cc2)C1 (stereo partly shown),"cell-free assay, competition with immobilised ligand",0.1 µM,100
F[C@@H]1CCN(c2nccc(-c3cnn4ncccc34)n2)C1,binding,1 µM,100
O=C(NCCCN1CCOCC1)c1ccc(Nc2nccc(-c3cc4ccccc4s3)n2)cc1,"binding, competition with immobilised ligand",1 µM,36
C[C@@H]1CCN(c2nccc(-c3cnn4ncccc34)n2)C1,binding,1 µM,71
CN(C(=O)c1ccccc1)c1cc(N(C)c2ccc3c(c2)CCc2ccc(C(=O)NCCN4CCOCC4)cc2C3=O)ccc1F,"cell-free assay, competition with immobilised ligand",1 µM,100
CN(C)c1nccc(-c2cnc3ncccn23)n1,binding,1 µM,48
O=C(O)c1cc(-c2ccc(C3CCNCC3)cc2)c2ccc(-c3ccc(C(F)(F)F)cc3)cc2c1,"cell-free assay, competition with immobilised ligand",1 µM,96
O=C(Nc1c[nH]nc1C(=O)NC1CCNCC1)c1cc(F)cc(F)c1,"binding, competition with immobilised ligand",1 µM,100
CC1CCCN1c1nccc(-c2cnn3ncccc23)n1 (stereo not shown),binding,1 µM,100
NS(=O)(=O)c1cc(NC(=O)Cc2ccccc2)ccc1Oc1cccc(Cl)c1,"cell-free assay, competition with immobilised ligand",1 µM,88
COc1ncc2cc3ccccc3nc2c1C#N,"cell-free assay, competition with immobilised ligand",5 µM,94
CN(c1nccc(-c2cnn3ncccc23)n1)C1CC1,binding,1 µM,100
COc1cnc(Nc2cccc(S(N)(=O)=O)c2)nc1N1CCN(c2ccccc2)CC1,"binding, competition with immobilised ligand",1 µM,84
FC(F)(F)Oc1cccc(-c2cnc3ccc(-c4ccncc4)nn23)c1,"cell-free assay, competition with immobilised ligand",5 µM,35
O=C(c1ccc(Nc2nccc(-c3cc4ccccc4s3)n2)cc1)N1CCC(N2CCCC2)CC1,"binding, competition with immobilised ligand",1 µM,16
CN1CCN(c2cnc3c(C4CCN(C(=O)c5ccc(OC(F)(F)F)cc5N)CC4)ncnc3c2)CC1,"cell-free assay, competition with immobilised ligand",1 µM,86
c1cncc(-c2cccc(Nc3nccc(NC4CCCCC4)n3)c2)c1,"binding, competition with immobilised ligand",10 µM,23
N[C@H]1CCN(c2nccc(-c3cnn4ncccc34)n2)C1,binding,1 µM,69
C[C@@H]1CN(c2cc(-c3nn(C)c4ccc(OC5(C)CC5)cc34)ncn2)C[C@H](C)O1,"cell-free assay, competition with immobilised ligand",1 µM,93
COc1cnc(Nc2cccc(S(N)(=O)=O)c2)nc1N1CCN(c2ccccc2)C(=O)C1,"binding, competition with immobilised ligand",1 µM,67
O=C(c1ccc(Nc2ncc(Cl)c(-c3cc4ccccc4s3)n2)cc1)N1CCC(N2CCCC2)CC1,"binding, competition with immobilised ligand",1 µM,2.9
CN(C)c1nccc(-c2cnn3ncccc23)n1,binding,1 µM,68
